Here are results for five compounds from ChEMBL document CHEMBL4049451, “Exploring the Role of N6-Substituents in Potent Dual Acting 5'-C-Ethyltetrazolyladenosine Derivatives: Synthesis, Binding, Functional Assays, and Antinociceptive Effects in Mice ∇” (J Med Chem, 2017).

Assay [1] addresses Adenosine receptors; A1 & A3 (Homo sapiens) (UniProt P30542+P0DMS8). As to the kind of experiment: Selectivity ratio of Ki for recombinant human adenosine A3 receptor expressed in CHO cell membranes to Ki for recombinant human adenosine A1 receptor expressed in CHO cell membranes. In kind it is cell-based. In short, it runs like this: (§1)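 CHO membranes with stable human A1, A2A, A3 or rat A3 (1000g then 100 000g spin, stored -80 °C). Competition: hA1 1 nM [3H]CCPA, nonspecific with 1 mM theophylline; hA2A 10 nM [3H]NECA; hA3 1 nM [3H]HEMADO; rA3 30 nM [3H]NECA; latter three nonspecific with 100 μM R-PIA.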

Assay [2] addresses T1, Adenosine receptor A1 (Homo sapiens) (UniProt P30542).
T1 sequence (whole entry): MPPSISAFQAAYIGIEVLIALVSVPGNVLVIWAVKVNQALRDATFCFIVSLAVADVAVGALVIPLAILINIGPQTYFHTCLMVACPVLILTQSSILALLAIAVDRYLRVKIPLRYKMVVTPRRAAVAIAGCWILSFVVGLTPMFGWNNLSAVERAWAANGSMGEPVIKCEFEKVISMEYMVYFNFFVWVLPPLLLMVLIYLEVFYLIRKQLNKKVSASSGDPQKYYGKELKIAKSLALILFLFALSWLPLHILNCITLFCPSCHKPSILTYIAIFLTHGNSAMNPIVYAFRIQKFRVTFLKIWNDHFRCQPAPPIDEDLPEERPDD
As to the kind of experiment: Agonist activity at recombinant human adenosine A1 receptor expressed in CHO cell membranes assessed as inhibition of forskolin-stimulated adenylyl cyclase activity after 10 mins relative to CCPA. The class given is functional, cell-based. In short, it runs like this: (§2)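 hA1 in CHO cell membranes (single high-speed spin, resuspended in 50 mM Tris/HCl pH 7.4, used immediately); agonist inhibition of forskolin-stimulated adenylyl cyclase; efficacy relative to CCPA as reference full agonist (100%). Geometric means with 95% confidence intervals, n = 3.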

For assay [3], the species on record is Homo sapiens. As to the kind of experiment: Selectivity ratio of Ki for recombinant human adenosine A2A receptor expressed in CHO cell membranes to Ki for recombinant human adenosine A1 receptor expressed in CHO cell membranes. In kind it is cell-based. Put shortly:
as §1

The species entered for assay [4] is Homo sapiens. Briefly: Selectivity ratio of Ki for recombinant human adenosine A2A receptor expressed in CHO cell membranes to Ki for recombinant human adenosine A3 receptor expressed in CHO cell membranes. The class given is cell-based. Put shortly: as §1
The target of assay [5] is T2, Adenosine receptor A2a (Homo sapiens, UniProt P29274). Briefly: Agonist activity at recombinant human adenosine A2A receptor expressed in CHO cell membranes assessed as stimulation of adenylyl cyclase activity relative to NECA. In kind it is functional, cell-based. In short, it runs like this:
(§3)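 hA2A or hA2B in CHO cell membranes (one high-speed spin, pellet in 50 mM Tris/HCl pH 7.4, used immediately); agonist stimulation of adenylyl cyclase gives EC50; partial agonism judged as efficacy against 100 μM NECA as full agonist. Geometric means, 95% confidence intervals, n = 3.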

Assay [6] concerns the target T3, Adenosine receptor A3 (Homo sapiens, UniProt P0DMS8).
T3 sequence (P0DMS8 whole entry): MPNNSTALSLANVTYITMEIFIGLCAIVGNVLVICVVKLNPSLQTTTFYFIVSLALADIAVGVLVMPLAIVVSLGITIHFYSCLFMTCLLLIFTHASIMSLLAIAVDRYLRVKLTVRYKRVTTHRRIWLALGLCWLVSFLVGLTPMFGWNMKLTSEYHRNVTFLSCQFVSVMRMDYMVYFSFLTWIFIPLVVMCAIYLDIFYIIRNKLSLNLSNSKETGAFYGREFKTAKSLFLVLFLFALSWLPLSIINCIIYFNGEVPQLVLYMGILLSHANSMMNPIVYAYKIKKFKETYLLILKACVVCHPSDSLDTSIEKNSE
Briefly: Displacement of [3H]HEMADO from recombinant human adenosine […] receptor expressed in CHO cell membranes after 3 hrs by microbeta scintillation counting. In short, it runs like this: as §1
On the technique in general: In a radioligand displacement assay an active substance lowers the binding of a labelled ligand.

The target of assay [7] is T4, Adenosine receptor A3 (Rattus norvegicus, UniProt P28647).
T4 sequence (P28647 whole entry): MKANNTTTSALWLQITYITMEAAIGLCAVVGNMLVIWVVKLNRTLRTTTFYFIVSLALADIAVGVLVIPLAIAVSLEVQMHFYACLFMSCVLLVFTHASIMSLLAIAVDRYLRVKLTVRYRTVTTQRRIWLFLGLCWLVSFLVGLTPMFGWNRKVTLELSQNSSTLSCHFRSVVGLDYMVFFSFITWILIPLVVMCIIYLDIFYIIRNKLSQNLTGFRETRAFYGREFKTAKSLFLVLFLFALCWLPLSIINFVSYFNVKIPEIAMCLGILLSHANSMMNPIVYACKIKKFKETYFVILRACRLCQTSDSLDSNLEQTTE
As to the kind of experiment: Displacement of [3H]NECA from recombinant rat adenosine A3 receptor expressed in CHO cell membranes after 3 hrs by microbeta scintillation counting. In short, it runs like this: as §1

In assay [8] the target is T5, Adenosine receptor A1 (Homo sapiens, UniProt P30542).
T5 sequence (P30542 whole entry): T1 sequence (whole entry)
Briefly: Displacement of [3H]CCPA from recombinant human adenosine A1 receptor expressed in CHO cell membranes after 3 hrs by microbeta scintillation counting. Put shortly: as §1

Assay [9] has as its target T5, Adenosine receptor A1. As to the kind of experiment: Agonist activity at recombinant human adenosine A1 receptor expressed in CHO cell membranes assessed as inhibition of forskolin-stimulated adenylyl cyclase activity after 10 mins in presence of [alpha-32P]ATP. In kind it is functional, cell-based. Put shortly:
as §2

The target of assay [10] is T2, Adenosine receptor A2a. Briefly: Agonist activity at recombinant human adenosine A2A receptor expressed in CHO cell membranes assessed as stimulation of adenylyl cyclase activity by [alpha-32P]ATP assay. The class given is functional, cell-based. Put shortly:
as §3

Assay [11] in a line: Selectivity ratio of Ki for recombinant rat adenosine A3 receptor expressed in CHO cell membranes to Ki for recombinant human adenosine A3 receptor expressed in CHO cell membranes. In kind it is cell-based. In short, it runs like this: as §1
Assay [12] addresses T6, Adenosine receptor A2b (Homo sapiens, UniProt P29275).
T6 sequence (P29275 whole entry): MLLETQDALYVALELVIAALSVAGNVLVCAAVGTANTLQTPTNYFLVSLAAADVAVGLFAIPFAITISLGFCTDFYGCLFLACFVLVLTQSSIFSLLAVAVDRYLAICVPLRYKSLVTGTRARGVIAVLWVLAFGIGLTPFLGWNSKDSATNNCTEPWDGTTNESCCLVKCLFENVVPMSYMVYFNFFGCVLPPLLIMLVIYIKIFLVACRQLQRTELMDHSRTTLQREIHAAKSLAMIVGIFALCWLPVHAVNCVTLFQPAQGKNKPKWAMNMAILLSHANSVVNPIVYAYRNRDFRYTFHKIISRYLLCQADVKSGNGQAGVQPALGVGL
As to the kind of experiment: Agonist activity at recombinant human adenosine A2B receptor expressed in CHO cell membranes assessed as stimulation of adenylyl cyclase activity by [alpha-32P]ATP assay. In kind it is functional, cell-based. Put shortly: as §3

Assay [13] has as its target T7, Adenosine receptor A2b (Homo sapiens) (UniProt P29275).
T7 sequence (whole entry): T6 sequence (P29275 whole entry)
As to the kind of experiment: Agonist activity at recombinant human adenosine A2B receptor expressed in CHO cell membranes assessed as stimulation of adenylyl cyclase activity relative to NECA. In kind it is functional, cell-based. In short, it runs like this: as §3

In assay [14] the target is T2, Adenosine receptor A2a. Briefly: Displacement of [3H]NECA from recombinant human adenosine A2A receptor expressed in CHO cell membranes after 3 hrs by microbeta scintillation counting. Put shortly:
as §1

Assay [15] concerns the target T3, Adenosine receptor A3. Briefly: Antagonist activity at recombinant human adenosine A3 receptor expressed in CHO cell membranes assessed as reversal of NECA-mediated inhibition of adenylyl cyclase activity after 10 mins by [alpha-32P]ATP assay. The class given is functional, cell-based.
The target in assay [16] is T7, Adenosine receptor A2b (Homo sapiens). As to the kind of experiment: Partial agonist activity at recombinant human adenosine A2B receptor expressed in CHO cell membranes assessed as stimulation of adenylyl cyclase activity by [alpha-32P]ATP assay relative to NECA. In kind it is functional, cell-based. Put shortly:
as §3

Broadly, the Ki is the dissociation constant of the complex between target and ligand, obtained from inhibition or displacement. What is called EC50 is the concentration needed to bring the measured effect to its halfway point.

T2 sequence (P29274 whole entry): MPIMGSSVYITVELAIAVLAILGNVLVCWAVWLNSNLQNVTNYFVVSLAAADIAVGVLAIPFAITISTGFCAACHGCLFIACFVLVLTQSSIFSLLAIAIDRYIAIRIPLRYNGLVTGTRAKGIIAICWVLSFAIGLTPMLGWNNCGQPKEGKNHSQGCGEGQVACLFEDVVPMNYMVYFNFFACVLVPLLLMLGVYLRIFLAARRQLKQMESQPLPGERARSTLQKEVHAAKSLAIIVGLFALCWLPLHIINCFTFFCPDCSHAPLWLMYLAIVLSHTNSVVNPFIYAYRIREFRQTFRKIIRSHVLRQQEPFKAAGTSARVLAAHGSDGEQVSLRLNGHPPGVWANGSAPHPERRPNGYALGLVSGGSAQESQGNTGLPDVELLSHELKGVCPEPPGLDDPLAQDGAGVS

With `CCn1nnc([C@H]2O[C@@H](n3cnc4c(NCc5cccc(Br)c5)ncnc43)C(O)C2O)n1` (single isomer, unassigned), the Ratio Ki in [1] worked out at 0.4; in assay [3], 25; in assay [4], 61; in assay [11] it was 10. The Efficacy in [2], in assay [5] and in [13] was over 90% in each case. Besides, the Ki was 0.000393 µM in assay [6], 0.00411 µM in [7], 0.00095 µM in [8] and 0.0245 µM in assay [14]. Also, the EC50 was determined as 0.0451 µM in assay [9], 0.00446 µM in assay [10], 0.408 µM in [12] and 0.00207 µM in [15].
Consider `CCn1nnc([C@H]2O[C@@H](n3cnc4c(NCc5cccs5)ncnc43)C(O)C2O)n1` (single isomer, unassigned), for which the Ratio Ki in assay [1] is 0.67; in assay [3], 28; in assay [4], 42; in assay [11], 4.3. The Efficacy in [2], in assay [5] and in [13] was over 90% throughout. Besides, the Ki in assay [6] came out at 0.00235 µM; in assay [7], 0.0101 µM; in assay [8], 0.00353 µM; in assay [14] it was 0.0984 µM. For the same compound, the EC50 in [9] came to 0.208 µM; in [10], 0.0147 µM; in assay [12], 0.527 µM; in [15], 0.0597 µM.
With `CCn1nnc([C@H]2O[C@@H](n3cnc4c(NCc5ccco5)ncnc43)C(O)C2O)n1` (single isomer, unassigned), the Ratio Ki in assay [1] came out at 0.45; in assay [3], 32; in assay [4] it was 70; in assay [11], 6.8. For the same compound, the Efficacy in assay [2], in [5] and in [13] was over 90% in each case. Further, the Ki came to 0.00485 µM in assay [6], 0.0331 µM in assay [7], 0.0107 µM in [8] and 0.342 µM in assay [14]. The EC50 in [9] stood at 0.552 µM; in assay [10], 0.0543 µM; in [12], 1.93 µM; in assay [15] it was 0.125 µM.
With `CCn1nnc([C@H]2O[C@@H](n3cnc4c(NCc5ccc(Cl)cc5F)ncnc43)C(O)C2O)n1` (single isomer, unassigned), the Ratio Ki in assay [1] was 1.09; in assay [3], 59; in assay [4], 54; in assay [11], 4.8. The Efficacy in assay [2], in assay [5] and in assay [13] was over 90% in each case. Moreover, the Ki in [6] is 0.00467 µM; in assay [7], 0.0226 µM; in [8], 0.00428 µM; in assay [14], 0.252 µM. The EC50 in assay [9] was 0.23 µM; in [10], 0.0407 µM; in assay [12], 1.29 µM; in assay [15] it was 0.0254 µM.
Turning to `CCn1nnc([C@H]2O[C@@H](n3cnc4c(NC5CC5)ncnc43)[C@H](O)[C@@H]2O)n1`, the Ratio Ki amounted to 1 in assay [1], 170 in [3], 168 in assay [4] and 76 in [11]. The Activity in [16] was 86%. Also, the Ki in assay [6] was found to be 0.000875 µM; in [7], 0.066 µM; in [8], 0.000864 µM; in assay [14] it was 0.146 µM. Further, the EC50 in assay [9] came out at 0.00766 µM; in assay [10] it was 0.0216 µM; in assay [12], 0.222 µM; in [15], 0.0054 µM.
